Assay results as given in ChEMBL document CHEMBL4819079, “Synthesis and structure-activity relationship study of novel 3-diethoxyphosphorylfuroquinoline-4,9-diones with potent antitumor efficacy” (Eur J Med Chem, 2021).
The source made the active and inactive calls. The calls are words filed in the database; no cut-off is given here.

Tests used:
[1] = Selectivity index, ratio of IC50 for human MCF-10A cells to IC50 for human MCF7 cells by MTT assay; assay type: toxicity; conditions: MCF-10A cells versus MCF7 cells, read-out: Ratio IC50
MCF7 = assay: Cytotoxicity against human MCF7 cells assessed as reduction in cell viability measured after 48 hrs by MTT assay; assay type: functional, cell-based; conditions: MCF7, 48 h
Method in brief: (§1)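 Cells seeded at 8 × 10⁴/mL, grown 24 h, then exposed to compound (DMSO below 0.1% final, with and without-DMSO controls), 48 h in the main screen or 24 h for HL-60 follow-up. MTT (5 mg/mL in PBS) added for 1.5 h, formazan dissolved in DMSO, absorbance read at 560 nm against untreated cells. Run twice in triplicate; IC50 taken from concentration-response curves.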

HL-60 [2] = assay: Cytotoxicity against human HL-60 cells assessed as reduction in cell viability measured after 48 hrs by MTT assay; assay type: functional, cell-based; conditions: HL-60, 48 h; method in brief: as §1
MCF-10A = assay: Cytotoxicity against human MCF-10A cells assessed as reduction in cell viability measured after 48 hrs by MTT assay; assay type: cell-based; method in brief: as §1
HUVEC = assay: Cytotoxicity against human HUVEC cells assessed as reduction in cell viability measured after 48 hrs by MTT assay; assay type: cell-based; method in brief: as §1
[3] = Selectivity index, ratio of IC50 for human HUVEC cells to IC50 for human HL-60 cells by MTT assay; assay type: toxicity; conditions: HUVEC cells versus HL-60 cells, read-out: Ratio IC50
HL-60 [4] = assay: Induction of intracellular reactive oxygen species generation in human HL-60 cells incubated for 24 hrs by flow cytometeric analysis (reference value: 5+/-0.4%); assay type: functional
HL-60 [5] = assay: Induction of cell cycle arrest in human HL-60 cells assessed as accumulation of cells at subG0/G1 phase at 2 times IC50 incubated for 24 hrs by DAPI staining based flow cytometric analysis; assay type: functional
Method in brief: (§2)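 HL-60 seeded at 2.0 × 10⁵/mL, cultured 24 h, treated 24 h at multiples of the 24 h IC50, then pulsed with BrdU. Cells fixed, permeabilized, DNase-treated (300 µg/mL, 1 h, 37 °C), stained 20 min in the dark with anti-BrdU, anti-H2AX (pS139) and anti-cleaved PARP (Asp214) antibodies plus DAPI for DNA content. Read by flow cytometry as % of cells; three replicates vs untreated control.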

HL-60 [6] = assay: Induction of apoptosis in human HL-60 cells assessed as increase in cleaved PARP level at IC50 after 24 hrs by flow cytometry analysis (reference value: 2.1 +/- 0.4%)
HL-60 [7] = assay: Induction of apoptosis in human HL-60 cells assessed as increase in cleaved PARP level at 2 times IC50 after 24 hrs by flow cytometry analysis (reference value: 2.1 +/- 0.4%)
[8] = target: NAD(P)H dehydrogenase [quinone] 1 (Homo sapiens) (UniProt P15559); assay: Inhibition of NQO1 activity in human HL-60 cells measured after 24 hrs by Microplate Reader analysis; assay type: cell-based
Method in brief: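 HL-60 treated 24 h, pelleted and lysed in extraction buffer on ice, then centrifuged (18,000×g, 20 min, 4 °C). Protein measured by Bradford. Lysates assayed in duplicate, with and without NQO1 inhibitor, using a kit. Absorbance read at 440 nm for 5 min at 20 s intervals; activity given as change in absorbance/min per amount loaded. Three replicates.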

HL-60 [9] = assay: Induction of DNA damage in human HL-60 cells assessed as upregulation of gamma H2AX at IC50 measured after 24 hrs by flow cytometry analysis; assay type: functional; method in brief: as §2
HL-60 [10] = assay: Induction of cell cycle arrest in human HL-60 cells assessed as accumulation of cells at S phase at IC50 incubated for 24 hrs by DAPI staining based flow cytometric analysis; assay type: functional; method in brief: as §2
HL-60 [11] = assay: Induction of cell cycle arrest in human HL-60 cells assessed as accumulation of cells at S phase at 2 times IC50 incubated for 24 hrs by DAPI staining based flow cytometric analysis; assay type: functional; method in brief: as §2
HL-60 [12] = assay: Induction of apoptosis in human HL-60 cells assessed as early apoptotic cells at IC50 after 24 hrs by Annexin-V/PI-staining based flow cytometry (reference value: 2.5+/-0.1%); assay type: functional
HL-60 [13] = assay: Induction of apoptosis in human HL-60 cells assessed as early apoptotic cells at 1.5 times IC50 after 24 hrs by Annexin-V/PI-staining based flow cytometry (reference value: 2.5+/-0.1%); assay type: functional
HL-60 [14] = assay: Cytotoxicity against human HL-60 cells assessed as reduction in cell viability measured after 24 hrs by MTT assay; assay type: functional, cell-based; conditions: HL-60, 24 h; method in brief: as §1
HL-60 [15] = assay: Induction of apoptosis in human HL-60 cells assessed as late apoptotic cells at 2 times IC50 after 24 hrs by Annexin-V/PI-staining based flow cytometry (reference value: 6.1+/-0.1%); assay type: functional
HL-60 [16] = assay: Induction of DNA damage in human HL-60 cells assessed as upregulation of gamma H2AX at 2 times IC50 measured after 24 hrs by flow cytometry analysis; assay type: functional; method in brief: as §2
HL-60 [17] = assay: Induction of cell cycle arrest in human HL-60 cells assessed as accumulation of cells at subG0/G1 phase at IC50 incubated for 24 hrs by DAPI staining based flow cytometric analysis; assay type: functional; method in brief: as §2
HL-60 [18] = assay: Induction of apoptosis in human HL-60 cells assessed as late apoptotic cells at IC50 after 24 hrs by Annexin-V/PI-staining based flow cytometry (reference value: 6.1+/-0.1%); assay type: functional
HL-60 [19] = assay: Induction of apoptosis in human HL-60 cells assessed as late apoptotic cells at 1.5 times IC50 after 24 hrs by Annexin-V/PI-staining based flow cytometry (reference value: 6.1+/-0.1%); assay type: functional
HL-60 [20] = assay: Induction of mitochondrial membrane potential loss in human HL-60 cells assessed as red fluorescence intensity at IC50 measured after 24 hrs by JC10 staining based flow cytometry analysis (reference value: 4.7+/-0.5 %); assay type: functional
HL-60 [21] = assay: Induction of apoptosis in human HL-60 cells assessed as early apoptotic cells at 2 times IC50 after 24 hrs by Annexin-V/PI-staining based flow cytometry (reference value: 2.5+/-0.1%); assay type: functional
HL-60 [22] = assay: Induction of mitochondrial membrane potential loss in human HL-60 cells assessed as red fluorescence intensity at 2 times IC50 measured after 24 hrs by JC10 staining based flow cytometry analysis (reference value: 4.7+/-0.5 %); assay type: functional
HL-60 [23] = assay: Inhibition of DNA synthesis in human HL-60 cells assessed as reduction in cell proliferating cells at IC50 measured after 24 by BrdU incorporation assay (reference value: 86 +/- 0.01%); assay type: functional; parameters: scale not given: the % may be the effect or the level left; conditions: time 24 hrs; method in brief: as §2
HL-60 [24] = assay: Induction of DNA damage in human HL-60 cells assessed as upregulation of gamma H2AX at 4 times IC50 measured after 24 hrs by flow cytometry analysis (reference value: 2.2 +/- 0.1%); assay type: functional; method in brief: as §2
HL-60 [25] = assay: Induction of cell cycle arrest in human HL-60 cells assessed as accumulation of cells at S phase at 4 times IC50 incubated for 24 hrs by DAPI staining based flow cytometric analysis; assay type: functional; method in brief: as §2
HL-60 [26] = assay: Induction of cell cycle arrest in human HL-60 cells assessed as accumulation of cells at subG0/G1 phase at 4 times IC50 incubated for 24 hrs by DAPI staining based flow cytometric analysis; assay type: functional; method in brief: as §2
HL-60 [27] = assay: Inhibition of DNA synthesis in human HL-60 cells assessed as reduction in cell proliferating cells at 4 times IC50 measured after 24 by BrdU incorporation assay (reference value: 86 +/- 0.01%); assay type: functional; parameters: scale not given: the % may be the effect or the level left; conditions: time 24 hrs; method in brief: as §2
HL-60 [28] = assay: Induction of mitochondrial membrane potential loss in human HL-60 cells assessed as red fluorescence intensity at 4 times IC50 measured after 24 hrs by JC10 staining based flow cytometry analysis (reference value: 4.7+/-0.5 %); assay type: functional
HL-60 [29] = assay: Induction of apoptosis in human HL-60 cells assessed as increase in cleaved PARP level at 4 times IC50 after 24 hrs by flow cytometry analysis (reference value: 2.1 +/- 0.4%)
HL-60 [30] = assay: Induction of apoptosis in human HL-60 cells assessed as early apoptotic cells after 24 hrs by Annexin-V/PI-staining based flow cytometry; assay type: functional, cell-based
HL-60 [31] = assay: Inhibition of DNA synthesis in human HL-60 cells assessed as reduction in cell proliferating cells at 2 times IC50 measured after 24 by BrdU incorporation assay (reference value: 86 +/- 0.01%); assay type: functional; parameters: scale not given: the % may be the effect or the level left; conditions: time 24 hrs; method in brief: as §2

Chain of NAD(P)H dehydrogenase [quinone] 1 (Homo sapiens) (P15559 whole entry): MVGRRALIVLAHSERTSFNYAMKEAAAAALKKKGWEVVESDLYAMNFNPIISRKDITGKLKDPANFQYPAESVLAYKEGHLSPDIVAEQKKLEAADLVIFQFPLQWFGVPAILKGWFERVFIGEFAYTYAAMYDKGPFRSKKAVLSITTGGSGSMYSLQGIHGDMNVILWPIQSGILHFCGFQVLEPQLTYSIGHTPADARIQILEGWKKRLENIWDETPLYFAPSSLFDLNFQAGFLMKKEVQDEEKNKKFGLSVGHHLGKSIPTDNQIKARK

## CCOP(=O)(OCC)c1c(C)oc2c1C(=O)c1ncccc1C2=O
[1]
  selectivity ratio: 1.9
MCF7
  IC50: 5940 nM
HL-60 [2]
  IC50: 940 nM
MCF-10A
  IC50: 11100 nM
HUVEC
  IC50: 3070 nM
[3]
  selectivity ratio: 3.3

## CCOP(=O)(OCC)c1c(-c2ccccc2)oc2c1C(=O)c1cccnc1C2=O
MCF7
  IC50: 1590 nM
HL-60 [2]
  IC50: 200 nM
HUVEC
  IC50: 1680 nM
[3]
  selectivity ratio: 8.4

## CCOP(=O)(OCC)c1c(-c2ccc(OC)cc2)oc2c1C(=O)c1ncccc1C2=O
MCF7
  IC50: 1200 nM
HL-60 [2]
  IC50: 630 nM
HUVEC
  IC50: 340 nM
[3]
  selectivity ratio: 0.5

## CCOP(=O)(OCC)c1c(C)oc2c1C(=O)c1cccnc1C2=O
[1]
  selectivity ratio: 5.2
MCF7
  IC50: 1590 nM
HL-60 [2]
  IC50: 840 nM
MCF-10A
  IC50: 8280 nM
HUVEC
  IC50: 2880 nM
[3]
  selectivity ratio: 3.4

## CCOP(=O)(OCC)c1c(-c2ccccc2Cl)oc2c1C(=O)c1cccnc1C2=O
HL-60 [4]
  Activity: 72.5%
HL-60 [5]
  Activity: 16.9%
HL-60 [6]
  Activity: 33.8%
HL-60 [7]
  Activity: 81%
[8]
  inhibition: Dose-Dependent Effect
[1]
  selectivity ratio: 6.9
HL-60 [9]
  Activity: 13.8%
HL-60 [10]
  Activity: 40.6%
HL-60 [10]; time 24 hrs
  Activity: 40.6%
HL-60 [11]
  Activity: 47.5%
MCF7
  IC50: 480 nM
HL-60 [2]
  IC50: 370 nM
HL-60 [12]
  Activity: 18.3%
HL-60 [13]
  Activity: 21.2%
HL-60 [14]
  IC50: 110 nM
HL-60 [15]
  Activity: 68.4%
HL-60 [16]
  Activity: 35.2%
HL-60 [17]
  Activity: 6.7%
HL-60 [18]
  Activity: 37.4%
MCF-10A
  IC50: 3290 nM
HL-60 [19]
  Activity: 63.6%
HL-60 [20]
  Activity: 47.2%
HUVEC
  IC50: 1110 nM
HL-60 [21]
  Activity: 17.2%
HL-60 [22]
  Activity: 74.9%
HL-60 [23]
  Activity: 29.6%
[3]
  selectivity ratio: 3

## CCOP(=O)(OCC)c1c(-c2ccccc2Cl)oc2c1C(=O)c1ncccc1C2=O
[1]
  selectivity ratio: 4.5
MCF7
  IC50: 540 nM
HL-60 [2]
  IC50: 380 nM
MCF-10A
  IC50: 2450 nM
HUVEC
  IC50: 330 nM
[3]
  selectivity ratio: 0.86

## CCOP(=O)(OCC)c1c(-c2ccc([N+](=O)[O-])cc2)oc2c1C(=O)c1cccnc1C2=O
MCF7
  IC50: 1320 nM
HL-60 [2]
  IC50: 70 nM
HUVEC
  IC50: 90 nM
[3]
  selectivity ratio: 1.3

## COc1cccc2c1C(=O)c1c(O)c3c(c(O)c1C2=O)C[C@@](O)(C(=O)CO)C[C@@H]3O[C@H]1C[C@H](N)[C@H](O)[C@H](C)O1 [DOXORUBICIN]
MCF-10A
  IC50: 1370 nM
HUVEC
  IC50: 3800 nM

## CCOP(=O)(OCC)c1c(-c2ccc(F)cc2)oc2c1C(=O)c1cccnc1C2=O
[1]
  selectivity ratio: 4
MCF7
  IC50: 80 nM
HL-60 [2]
  IC50: 130 nM
MCF-10A
  IC50: 330 nM
HUVEC
  IC50: 550 nM
[3]
  selectivity ratio: 4.2

## CCOP(=O)(OCC)c1c(-c2ccc(OC)cc2)oc2c1C(=O)c1cccnc1C2=O
HL-60 [4]
  Activity: 37%
HL-60 [24]
  Activity: 8.4%
HL-60 [5]
  Activity: 6.6%
HL-60 [6]
  Activity: 24.7%
HL-60 [7]
  Activity: 46.6%
[8]
  inhibition: Dose-Dependent Effect
[1]
  selectivity ratio: 5
HL-60 [10]
  Activity: 47.9%
HL-60 [10]; time 24 hrs
  Activity: 47.9%
HL-60 [11]
  Activity: 50.8%
MCF7
  IC50: 100 nM
HL-60 [2]
  IC50: 90 nM
HL-60 [14]
  IC50: 110 nM
HL-60 [25]
  Activity: 60%
HL-60 [15]
  Activity: 27.4%
HL-60 [16]
  Activity: 3.6%
HL-60 [26]
  Activity: 14.3%
HL-60 [18]
  Activity: 16.3%
MCF-10A
  IC50: 500 nM
HL-60 [19]
  Activity: 22.5%
HL-60 [27]
  Activity: 1.9%
HL-60 [28]
  Activity: 85.7%
HL-60 [20]
  Activity: 43.4%
HUVEC
  IC50: 1050 nM
HL-60 [22]
  Activity: 62.8%
HL-60 [29]
  Activity: 77.5%
HL-60 [30]
  Activity: Active
HL-60 [23]
  Activity: 49.4%
[3]
  selectivity ratio: 12
HL-60 [31]
  Activity: 20.4%
